NALP1 yeast inh: NALP1 inhibition. S. cerevisiae NALP1/ASC/caspase-1 growth, X-gal OD620, 72 h. inhibition, % at 10 µM. 0.61% of 280,000 active; in the data active means inhibition mostly above about 24%, no sharp cut-off; inactive means mostly below about 32%
Tb MetRS inh: Trypanosoma brucei MetRS inhibition; purified T. brucei MetRS, ATP depletion, Kinase-Glo luminescence; inhibition, % at 11.9 µM; 0.4% of 360,000 active; AID 624268;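 active means inhibition above a per-plate cutoff of the control wells' mean inhibition plus 3 SD, cut at about 5.5% in these data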;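 further: 0% = DMSO wells median and 100% = median of wells with control inhibitor compound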
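Measured by: Kinase-Glo luciferase luminescence reporting remaining unconsumed ATP. Material: purified T. brucei MetRS enzyme. Doses: 11.9 µM compound single dose, 0.9% DMSO. Medium: HEPES buffer containing pyrophosphatase, BSA, spermine, DTT. Times: 15 min preincubation, 2 h reaction, all 25 °C. Reagent: methionine, ATP and bulk E. coli tRNA.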
NLRP3 yeast inh: inhibitors of NALP3 inflammasome in yeast; AID 2825; 0.39% of 330,000 active; inhibition, % at 10 µM; Yeast reconstituted NLRP3/ASC/caspase-1, beta-gal luminescence, 24 h;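 active means inhibition of 50% or more; inactive means inhibition below 50%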;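 further: plate controls were induced DMSO wells for no effect and uninduced yeast grown without galactose for full effect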
MC4R antag cAMP: antagonists of human melanocortin 4 receptor (MC4R); inhibition, % at 6.5 µM; P32245; AID 540295; MC4R-expressing cells, MTII-stimulated cAMP, LANCE TR-FRET; 0.48% of 360,000 active;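 active means inhibition above its plate's cutoff, the mean of tested wells on that plate plus 3 SD, cut at about 29% in these data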;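 further: 0% = Melanotan II alone and 100% = Melanotan II plus saturating MCL0020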
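system = U2OS cells with stable human MC4R expression | also added = Melanotan II challenge after compound preincubation | dosing = one concentration, 6.5 µM nominal | incubation = compound 30 min, challenge 1 h, detection 1 h | measured by = TR-FRET with Eu-cAMP and labeled anti-cAMP, 671 nm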
A1 inh: inhibitors of the anti-apoptotic protein A1, read as caspase activation; MEF A1-2A-BIM cells, Caspase-Glo 3/7 luminescence, 3 h; percent of clofoctol response, vehicle zero; caspase activation, % (no concentration beside the values); 0.066% of 330,000 active; AID 2462;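 active means over half of replicate activation scores above 10%, or exactly half above 10 with the replicate mean above 10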
MC4R ag barr: human MC4R agonism via beta-arrestin | P32245 | U2OS MC4R beta-arrestin complementation, luminescence; percent of melanotan II response, DMSO zero | activation, % at 8.9 µM | 0.98% of 360,000 active;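 active means activation above a per-plate cutoff, the mean activation of sample wells on that plate plus 3 SD, cut at about 8% in these data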
MC4R barr conf: human MC4R beta-arrestin agonism confirmation | 31% of 2,400 active | shares compounds with MC4R ag barr | U2OS MC4R beta-arrestin recruitment, luminescence; scaled DMSO 0%, Melanotan II 100% | activation, % at 8.9 µM;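 active means mean activation across replicates above the hit cutoff set in the earlier primary screen, cut at about 8% in these data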
MOR DOR agonist: activates mu-delta opioid heterodimer, MC4R agonist counter-screen; shares compounds with MC4R ag barr; U2OS PathHunter beta-arrestin, beta-gal luminescence; percent of deltorphin B response, DMSO zero; activation, % at 9.2 µM; 5.8% of 2,400 active; AID 602194;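 active means mean activation across replicates exceeds the hit threshold derived in the earlier primary screen, cut at about 18% in these data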;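 further: 100% = deltorphin B at 0.9 µM final and 0% = DMSO alone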
Target sequence (P35372 whole entry, looked up): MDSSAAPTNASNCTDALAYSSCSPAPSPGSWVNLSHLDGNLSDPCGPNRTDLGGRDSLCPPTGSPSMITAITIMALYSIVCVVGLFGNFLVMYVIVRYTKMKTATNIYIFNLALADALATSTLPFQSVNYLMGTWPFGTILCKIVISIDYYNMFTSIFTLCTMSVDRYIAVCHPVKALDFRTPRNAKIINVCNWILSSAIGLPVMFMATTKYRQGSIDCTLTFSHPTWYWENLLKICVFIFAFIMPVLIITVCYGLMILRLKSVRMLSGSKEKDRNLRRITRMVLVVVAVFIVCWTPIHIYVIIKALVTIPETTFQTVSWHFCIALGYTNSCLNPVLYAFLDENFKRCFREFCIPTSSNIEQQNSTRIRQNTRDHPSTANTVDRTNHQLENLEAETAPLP
Target sequence (P41143 whole entry, looked up): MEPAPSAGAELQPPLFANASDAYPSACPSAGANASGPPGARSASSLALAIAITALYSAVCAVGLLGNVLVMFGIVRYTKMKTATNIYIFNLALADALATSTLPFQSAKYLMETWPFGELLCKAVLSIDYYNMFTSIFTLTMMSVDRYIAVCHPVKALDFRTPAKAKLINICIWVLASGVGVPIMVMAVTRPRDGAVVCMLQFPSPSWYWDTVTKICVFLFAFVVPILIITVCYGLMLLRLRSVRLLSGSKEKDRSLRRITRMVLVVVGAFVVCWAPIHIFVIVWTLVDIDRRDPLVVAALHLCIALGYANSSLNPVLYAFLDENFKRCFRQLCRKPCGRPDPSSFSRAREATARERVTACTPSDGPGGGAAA
* = called active by the depositor; . = no result shown. Compounds with a hit are over-represented: about 2.5% of the library has one in this group of screens.

SMILES	NALP1 yeast inh	Tb MetRS inh	NLRP3 yeast inh	MC4R antag cAMP	A1 inh	MC4R ag barr	MC4R barr conf	MOR DOR agonist
COc1ccc(CN(C)C(=O)[C@H]2O[C@@H](n3cnc4c(N)ncnc43)[C@H](O)[C@@H]2O)cc1OC	.	-0.4	.	.	.	.	.	.
Cc1ccc(C)c(C(=O)OCC(=O)NC(=O)NCc2ccccc2)c1	.	0.0	.	19.5	.	13.1*	6.8	11.4
COc1cc(/C=C/C(=O)c2ccc([N+](=O)[O-])o2)ccc1O	.	-0.1	49.1	0.3	3.0	-1.2	.	.
COc1ccc(-c2ccc3c(c2)S(=O)(=O)c2cccc(C(=O)NCc4cc(C)oc4C(F)(F)F)c2C3=O)cc1OC	.	-0.3	-2.0	12.1	3.0	12.0*	27.2*	11.8
CCC(=O)Nc1ccc(C(=O)COC(=O)c2nc3nccc(C)n3n2)cc1	.	0.0	10.4	1.0	0.3	-1.0	.	.
O=C(CCCSc1nc2ccccc2[nH]1)Nc1ccccc1	7.3	1.1	4.6	-11.3	0.1	0.3	.	.
CCN(CC)CCNc1ccnc2cc(Cl)ccc12	37.2	-0.1	3.3	2.0	0.6	-2.2	.	.
CC(C)C[C@@H](CN)NC(=O)c1nc[nH]c1C(=O)N[C@@H](Cc1c[nH]c2ccccc12)C(=O)CNC[C@H](C)NC(=O)c1nc[nH]c1C(=O)N[C@@H](CC(=O)O)C(=O)O	.	0.5	.	0.5	.	0.4	.	.
Nc1ccc(-c2cc(NC=O)c3ncc(-c4cccc(C(F)(F)F)c4)n3c2)cn1	.	-0.3	.	-18.3	.	11.3*	5.0	5.0
NC(=O)c1cc([N+](=O)[O-])ccc1NCc1cccc(N)c1	.	0.0	13.8	5.5	0.0	-1.6	.	.
C=CCC[C@H](Cc1ccc(F)cc1)C(=O)OC[C@H](Cc1c[nH]c2ccccc12)NC(=O)[C@H](CC=C)CC(=O)N[C@H](CO)Cc1ccccc1	.	-0.2	14.7	18.7	2.2	10.7*	2.5	5.4
CCOP(=O)(OCC)C(Nc1cc(Cl)cc(Cl)c1)c1cccc(O)c1 (stereo not drawn)	11.7	2.1	13.1	6.9	-0.3	2.2	.	.
Cc1cccc(OCc2nnc(SCC(=O)N(c3ccccc3)C3CCS(=O)(=O)C3)o2)c1 (stereo not drawn)	.	-0.3	6.4	8.1	-0.8	-2.5	.	.
COc1ccc(Cn2c(SCc3ccccc3C)nc3cc(OC)c(OC)cc3c2=N)cc1	34.7	-1.1	16.1	14.1	0.4	26.3*	7.1	27.3*
CCCc1c(C(=O)NNc2cc(C(F)(F)F)ccc2Cl)cnn1-c1ccccc1	-3.2	0.0	14.4	2.7	-0.8	27.0*	5.8	6.5
Cc1ccc(Cl)cc1N1CCN(S(=O)(=O)c2ccc3[nH]c(=O)ccc3c2)CC1	9.7	0.0	-1.6	6.7	0.4	10.2*	11.2*	3.5
CCC(=O)N[C@@H]1CC[C@@H](CCNC(=O)Nc2ccc(F)cc2)O[C@@H]1CO	.	-0.4	.	.	.	.	.	.
O=C(OCc1ccccc1)/C(=C/c1cccc2ccccc12)NC(=O)c1ccccc1	24.6	-1.0	-3.3	1.4	0.5	14.0*	3.4	2.8
OCCN(CCO)c1ccc(C(c2ccccc2Cl)c2ccc(N(CCO)CCO)cc2Cl)c(Cl)c1	27.6	2.0	1.2	8.7	1.1	14.5*	9.6*	2.8
Cc1ccc(N=Nc2ccc(O)cc2)c(Br)c1	14.2	-2.0	45.0	-1.4	-4.1	-1.4	.	.
Cc1nn(Cc2c(F)c(F)c(F)c(F)c2F)c(C)c1NC(=O)c1ccc(COc2cc(Cl)ccc2Cl)cc1	-27.4	0.1	6.9	1.0	1.2	3.4	.	.
c1ccc(OCc2nnc3n2CCCCC3)cc1	.	-0.8	-8.2	4.6	0.4	-0.8	.	.
O=C(COC(=O)c1ccccc1Nc1ccccc1)NCc1ccccc1	19.1	-0.9	11.4	-3.8	0.4	25.3*	0.2	7.3
OC(c1ccccc1)c1ncc(-c2ccccc2F)[nH]1 (stereo not drawn)	.	0.5	.	14.2	.	-1.8	.	.
COc1ccc(CN2CCN(S(=O)(=O)c3ccc(NC(C)=O)cc3)CC2)cc1	.	0.1	17.0	-1.7	0.2	-1.8	.	.
SMILES	NALP1 yeast inh	Tb MetRS inh	NLRP3 yeast inh	MC4R antag cAMP	A1 inh	MC4R ag barr	MC4R barr conf	MOR DOR agonist
O=C(CCCCCn1c(=S)[nH]c2ccc(N3CCOCC3)cc2c1=O)NCc1ccc2c(c1)OCO2	-21.7	0.3	15.8	12.8	0.9	12.6*	-0.2	2.0
Cn1c(SCC(=O)NCc2ccc(F)cc2)nc2ccccc21	-16.3	-0.5	2.0	-6.4	0.8	-3.4	.	.
CCCc1nn(C)c(C(=O)Nc2cccc(Cl)c2)c1Cl	27.5	-0.2	15.8	16.1	-1.2	4.8	.	.
O=C(Nc1ccc(Cl)cc1)c1nc[nH]c1C(=O)NCCN(CCNC(=O)c1[nH]cnc1C(=O)Nc1ccc(Cl)cc1)CCNC(=O)c1[nH]cnc1C(=O)Nc1ccc(Cl)cc1	.	-0.3	0.4	3.1	0.2	0.1	.	.
O=[N+]([O-])c1ccc(/C=N/Nc2nc(-c3ccccc3)c3cc(Br)ccc3n2)o1	25.1	-1.2	44.2	-4.7	0.0	-0.9	.	.
CCC(C)Sc1nc2c(cnn2-c2ccccc2)c(=O)[nH]1 (stereo not drawn)	23.7	-0.6	5.1	6.6	-1.0	10.8*	2.7	2.2
COc1cccc(-c2cc(NC=O)c3ncc(-c4cc(OC)c(OC)c(OC)c4)n3c2)c1	.	-0.2	.	-49.0	.	27.7*	6.4	3.7
COc1ccc(C2=NOC(C(=O)N3CCN(C(=O)c4ccco4)CC3)C2)cc1OC (stereo not drawn)	13.9	0.1	-8.2	7.6	0.3	-1.6	.	.
Oc1ccc(C(=S)N2CCN(c3cccc(Cl)c3)CC2)cc1	-0.6	-1.3	8.6	-6.0	0.2	9.8*	5.7	10.1
COc1ccc(CCn2c(C)cc(C(=O)COC(=O)c3ccc(O)cc3O)c2C)cc1	.	0.0	.	12.7	.	24.7*	9.3*	10.3
CN(C)c1ccc(CNC(=O)C2(C)Cc3c(-c4ccc5c(c4)OCO5)ccnc3O2)cc1 (stereo not drawn)	.	-0.4	.	-14.1	.	-1.3	.	.
COc1ccc(C(=O)NC(=S)Nc2ccc3c4c(cccc24)CC3)cc1OC	24.7	-1.8	5.4	-4.5	0.3	12.9*	7.5	2.4
O=C(Oc1ccc(-c2cnc3ccccc3n2)cc1)c1ccco1	10.7	-0.3	26.3	-8.3	-5.6	18.1*	-2.7	3.4
O=C(COC(=O)c1ccccc1Nc1cccc(C(F)(F)F)c1)NCc1ccco1	3.3	0.1	14.2	-7.2	-0.2	13.0*	5.9	9.3
Cc1ccc2nc(NC(=O)CN3CCN(c4ccccn4)CC3)sc2c1	16.0	-0.8	15.6	8.2	0.2	-0.8	.	.
